According to ChEMBL document CHEMBL4425111, “Optically Pure, Structural, and Fluorescent Analogues of a Dimeric Y4 Receptor Agonist Derived by an Olefin Metathesis Approach” (J Med Chem, 2016):
pEC50, pIC50: −log10 of the molar value.

Columns and labels:
[1] = target: T1, Neuropeptide Y receptor type 4 (Homo sapiens, UniProt P50391); experiment: Agonist activity at GFP-tagged neuropeptide Y4R (unknown origin) expressed in HEK293T cells assessed as beta-arrestin2 recruitment measured after 60 mins by H33342 staining-based imaging method relative to PP; assay type: cell-based
T1 sequence (P50391 whole entry): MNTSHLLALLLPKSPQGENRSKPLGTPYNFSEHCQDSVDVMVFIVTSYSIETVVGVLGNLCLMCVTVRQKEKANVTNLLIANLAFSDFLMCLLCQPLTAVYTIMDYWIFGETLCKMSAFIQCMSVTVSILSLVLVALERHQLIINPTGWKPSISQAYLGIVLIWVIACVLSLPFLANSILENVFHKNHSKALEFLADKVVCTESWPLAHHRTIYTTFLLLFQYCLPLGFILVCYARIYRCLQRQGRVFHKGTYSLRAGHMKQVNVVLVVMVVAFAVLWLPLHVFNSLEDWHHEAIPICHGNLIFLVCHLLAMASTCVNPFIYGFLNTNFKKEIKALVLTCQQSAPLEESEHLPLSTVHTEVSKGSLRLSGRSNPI
Procedure, shortened: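 Y4R–β-arrestin2 BiFC cell lines were seeded on poly-D-lysine plates and tested 24 h later. Ligands (10^-10–10^-6 M, duplicate wells) were applied in HBSS/0.1% BSA for 60 min at 37°C. Cells were fixed with 3% paraformaldehyde (10 min, 21°C) and nuclei stained with H33342. Confocal images were taken at 405/488 nm, and internal YFP granules ≥3 µm were counted against vehicle or 100 nM PP thresholds.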

[2] = target: T1, Neuropeptide Y receptor type 4; experiment: Displacement of [Lys2(sCy5),Arg4]-BVD-15 from C-terminal GFP-tagged neuropeptide Y4R (unknown origin) expressed in human 293TR cells measured after 30 mins by fluorescence analysis; assay type: cell-based; settings: for IC50: read-out: pIC50 (converted)
[3] = target: T1, Neuropeptide Y receptor type 4; experiment: Agonist activity at GFP-tagged neuropeptide Y4R (unknown origin) expressed in HEK293T cells assessed as beta-arrestin2 recruitment measured after 60 mins by H33342 staining-based imaging method; assay type: cell-based; settings: for EC50: read-out: pEC50 (converted)
[4] = target: T1, Neuropeptide Y receptor type 4; experiment: Agonist activity at GFP-tagged neuropeptide Y4R (unknown origin) expressed in HEK293T cells assessed as beta-arrestin2 recruitment at 1 uM measured after 60 mins by H33342 staining-based imaging method relative to PP; assay type: cell-based
Procedure, shortened: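 Y4R–β-arrestin2 BiFC cells were stimulated in HBSS/0.1% BSA for 60 min at 37°C, then fixed with 3% paraformaldehyde and stained with H33342. Complemented YFP was imaged by confocal platereader and quantified by granularity analysis with vehicle or 100 nM PP controls. Where agonist activity was not significant, the response at 1 µM peptide was reported.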

Homo sapiens = species on record: Homo sapiens; experiment: Selectivity ratio of IC50 for GFP-tagged neuropeptide Y1R (unknown origin) expressed in HEK293T cells to IC50 for C-terminal GFP-tagged neuropeptide Y4R (unknown origin) expressed in human 293TR cells; assay type: cell-based
Procedure, shortened: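 Whole-cell competition binding used tetracycline-induced 293TR cells expressing Y1-GFP or Y4-GFP. Cells were exposed to competitor for 2 min, then to sCy5-labelled tracer (10 nM for Y1R, 100 nM for Y4R) for 30 min at 37°C.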

[5] = Cellular uptake in human 293T-rex cells expressing C-terminal GFP-tagged neuropeptide Y4R measured after 30 mins by fluorescence analysis; assay type: ADME, cell-based; settings: hek-293t, 0.5 h
Procedure, shortened: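 293TR Y4-GFP cells, induced with 1 µg/ml tetracycline for 18–21 h, were incubated with sCy5-labelled peptide for 30 min at 37°C in HBSS/0.1% BSA with H33342. Controls were uninduced cells and 1 µM PP competition. Surface and intracellular sCy5 fluorescence was imaged by confocal platereader.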

Structure (SMILES) | Rmax [1] | IC50 [2] | EC50 [3] | Rmax [4] | pIC50 ([2]; read-out: IC50) | pEC50 ([3]; read-out: EC50) | Drug uptake [5] | Ratio IC50 (Homo sapiens)
COC(=O)[C@H](Cc1ccc(O)cc1)NC(=O)[C@H](CCCNC(=N)N)NC(=O)[C@H](CC(C)C)NC(=O)[C@H](CCCNC(=N)N)NC(=O)[C@H](Cc1ccc(O)cc1)NC(=O)[C@@H](N)CCCC[C@H](N)C(=O)N[C@@H](Cc1ccc(O)cc1)C(=O)N[C@@H](CCCNC(=N)N)C(=O)N[C@@H](CC(C)C)C(=O)N[C@@H](CCCNC(=N)N)C(=O)N[C@@H](Cc1ccc(O)cc1)C(N)=O | 49.1% | 93.3 nM | > 316 nM |  |  |  |  | 
COC(=O)[C@H](Cc1ccc(O)cc1)NC(=O)[C@H](CCCNC(=N)N)NC(=O)[C@H](CC(C)C)NC(=O)[C@H](CCCNC(=N)N)NC(=O)[C@H](Cc1ccc(O)cc1)NC(=O)[C@@H](N)CCCC[C@H](N)C(=O)N[C@@H](Cc1ccc(O)cc1)C(=O)N[C@@H](CCCNC(=N)N)C(=O)N[C@@H](CC(C)C)C(=O)N[C@@H](CCCNC(=N)N)C(=O)N[C@@H](Cc1ccc(O)cc1)C(=O)OC |  | 617 nM |  | 11.3% |  |  |  | 0.38
CC(C)C[C@H](NC(=O)[C@H](CCCNC(=N)N)NC(=O)[C@H](Cc1ccc(O)cc1)NC(=O)[C@H](N)C/C=C\C[C@@H](N)C(=O)N[C@@H](Cc1ccc(O)cc1)C(=O)N[C@@H](CCCNC(=N)N)C(=O)N[C@@H](CC(C)C)C(=O)N[C@@H](CCCNC(=N)N)C(=O)N[C@@H](Cc1ccc(O)cc1)C(N)=O)C(=O)N[C@@H](CCCNC(=N)N)C(=O)N[C@@H](Cc1ccc(O)cc1)C(N)=O | 61% | 24 nM | 38 nM |  |  |  |  | 
CC(C)C[C@H](NC(=O)[C@H](CCCNC(=N)N)NC(=O)[C@H](Cc1ccc(O)cc1)NC(=O)[C@@H](N)C/C=C\C[C@H](N)C(=O)N[C@@H](Cc1ccc(O)cc1)C(=O)N[C@@H](CCCNC(=N)N)C(=O)N[C@@H](CC(C)C)C(=O)N[C@@H](CCCNC(=N)N)C(=O)N[C@@H](Cc1ccc(O)cc1)C(N)=O)C(=O)N[C@@H](CCCNC(=N)N)C(=O)N[C@@H](Cc1ccc(O)cc1)C(N)=O | 44.5% | 132 nM | 30.2 nM |  |  |  |  | 3.7
CC(C)C[C@H](NC(=O)[C@H](CCCNC(=N)N)NC(=O)[C@H](Cc1ccc(O)cc1)NC(=O)[C@@H](N)CCCC[C@H](N)C(=O)N[C@@H](Cc1ccc(O)cc1)C(=O)N[C@@H](CCCNC(=N)N)C(=O)N[C@@H](CC(C)C)C(=O)N[C@@H](CCCNC(=N)N)C(=O)N[C@@H](Cc1ccc(O)cc1)C(N)=O)C(=O)N[C@@H](CCCNC(=N)N)C(=O)N[C@@H](Cc1ccc(O)cc1)C(N)=O | 57.1% | 69.2 nM | 83.2 nM |  |  |  |  | 
CC(C)C[C@H](NC(=O)[C@H](CCCNC(=N)N)NC(=O)[C@H](Cc1ccc(O)cc1)NC(=O)[C@H](N)CCCC[C@@H](N)C(=O)N[C@@H](Cc1ccc(O)cc1)C(=O)N[C@@H](CCCNC(=N)N)C(=O)N[C@@H](CC(C)C)C(=O)N[C@@H](CCCNC(=N)N)C(=O)N[C@@H](Cc1ccc(O)cc1)C(N)=O)C(=O)N[C@@H](CCCNC(=N)N)C(=O)N[C@@H](Cc1ccc(O)cc1)C(N)=O | 61.5% |  |  |  | 7.90 | 8.34 |  | 30

Now from value to compound, other results behind:

Rmax [1] | IC50 [2] | EC50 [3] | Rmax [4] | pIC50 ([2]; read-out: IC50) | pEC50 ([3]; read-out: EC50) | Drug uptake [5] | Structure (SMILES) | Ratio IC50 (Homo sapiens)
29.2% | 69.2 nM | 5.5 nM |  |  |  |  | CCN(CC)c1ccc2c(-c3ccccc3C(=O)N3CCN(C(=O)CCC(=O)N[C@@H](C/C=C\C[C@H](N)C(=O)N[C@@H](Cc4ccc(O)cc4)C(=O)N[C@@H](CCCNC(=N)N)C(=O)N[C@@H](CC(C)C)C(=O)N[C@@H](CCCNC(=N)N)C(=O)N[C@@H](Cc4ccc(O)cc4)C(N)=O)C(=O)N[C@@H](Cc4ccc(O)cc4)C(=O)N[C@@H](CCCNC(=N)N)C(=O)N[C@@H](CC(C)C)C(=O)N[C@@H](CCCNC(=N)N)C(=O)N[C@@H](Cc4ccc(O)cc4)C(N)=O)CC3)c3ccc(=[N+](CC)CC)cc-3oc2c1 | 
 | 70.8 nM |  | 15.9% |  |  |  | CCN(CC)c1ccc2c(-c3ccccc3C(=O)N3CCN(C(=O)CCC(=O)N[C@@H](CCCC[C@H](N)C(=O)N[C@@H](Cc4ccc(O)cc4)C(=O)N[C@@H](CCCNC(=N)N)C(=O)N[C@@H](CC(C)C)C(=O)N[C@@H](CCCNC(=N)N)C(=O)N[C@@H](Cc4ccc(O)cc4)C(N)=O)C(=O)N[C@@H](Cc4ccc(O)cc4)C(=O)N[C@@H](CCCNC(=N)N)C(=O)N[C@@H](CC(C)C)C(=O)N[C@@H](CCCNC(=N)N)C(=O)N[C@@H](Cc4ccc(O)cc4)C(N)=O)CC3)c3ccc(=[N+](CC)CC)cc-3oc2c1 | 
39.3% | 70.8 nM | 3.72 nM |  |  |  |  | CCN(CC)c1ccc2c(-c3ccccc3C(=O)N3CCN(C(=O)CCC(=O)N[C@H](C/C=C\C[C@@H](N)C(=O)N[C@@H](Cc4ccc(O)cc4)C(=O)N[C@@H](CCCNC(=N)N)C(=O)N[C@@H](CC(C)C)C(=O)N[C@@H](CCCNC(=N)N)C(=O)N[C@@H](Cc4ccc(O)cc4)C(N)=O)C(=O)N[C@@H](Cc4ccc(O)cc4)C(=O)N[C@@H](CCCNC(=N)N)C(=O)N[C@@H](CC(C)C)C(=O)N[C@@H](CCCNC(=N)N)C(=O)N[C@@H](Cc4ccc(O)cc4)C(N)=O)CC3)c3ccc(=[N+](CC)CC)cc-3oc2c1 | 
65.6% |  | 33.1 nM |  |  |  | Dose-dependent effect | CCN1\C(=C/C=C/C=C/C2=[N+](CCCCCC(=O)N[C@H](CCCC[C@@H](N)C(=O)N[C@@H](Cc3ccc(O)cc3)C(=O)N[C@@H](CCCNC(=N)N)C(=O)N[C@@H](CC(C)C)C(=O)N[C@@H](CCCNC(=N)N)C(=O)N[C@@H](Cc3ccc(O)cc3)C(N)=O)C(=O)N[C@@H](Cc3ccc(O)cc3)C(=O)N[C@@H](CCCNC(=N)N)C(=O)N[C@@H](CC(C)C)C(=O)N[C@@H](CCCNC(=N)N)C(=O)N[C@@H](Cc3ccc(O)cc3)C(N)=O)c3ccc(S(=O)(=O)O)cc3C2(C)C)C(C)(C)c2cc(S(=O)(=O)[O-])ccc21 | 
56.6% |  | 95.5 nM |  |  |  | Dose-dependent effect | CCN1\C(=C/C=C/C=C/C2=[N+](CCCCCC(=O)N[C@@H](CCCC[C@H](N)C(=O)N[C@@H](Cc3ccc(O)cc3)C(=O)N[C@@H](CCCNC(=N)N)C(=O)N[C@@H](CC(C)C)C(=O)N[C@@H](CCCNC(=N)N)C(=O)N[C@@H](Cc3ccc(O)cc3)C(N)=O)C(=O)N[C@@H](Cc3ccc(O)cc3)C(=O)N[C@@H](CCCNC(=N)N)C(=O)N[C@@H](CC(C)C)C(=O)N[C@@H](CCCNC(=N)N)C(=O)N[C@@H](Cc3ccc(O)cc3)C(N)=O)c3ccc(S(=O)(=O)O)cc3C2(C)C)C(C)(C)c2cc(S(=O)(=O)[O-])ccc21 | 
